{
  "source": "ChEMBL document CHEMBL3877244",
  "about": "“Synthesis and biological evaluation of new aryl-alkyl(alkenyl)-4-benzylpiperidines, novel Sigma Receptor (SR) modulators, as potential anticancer-agents” (Eur J Med Chem, 2016)",
  "key": {"[1]": {"test_system": "LNCaP", "test": "Cytotoxicity against human LNCAP cells assessed as reduction in cell viability after 48 hrs in presence of 10% fetal calf serum by MTS assay", "format": "functional, cell-based", "how_it_was_run": "(§1)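 Cells in exponential growth, 3×10^3 per well, in medium with 10% FCS. Capan-2, PaCa3, MDA-MB 231, SUM 159 and PC3 were grown in DMEM/Ham's F12 with glutamine 2 mM and insulin 10 µg/ml. U87 was grown in EMEM and LNCaP in RPMI, each with glutamine. Compound 0.1–100 µM, continuous exposure (24 h; 48 h for the 48 h lines). MTS, OD 490 nm. IC50 read graphically. Three independent experiments in octuplicate.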"}, "[2]": {"test": "Cytotoxicity against human Paca3 cells assessed as decrease in cell viability under starvation condition after 24 hrs by MTS assay", "format": "functional, cell-based", "conditions": "Paca3, 24 h", "how_it_was_run": "(§2)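 Cells starved 24 h in low-glucose medium without FCS, then treated 24 h with compound in serum-free conditions. MTS read-out, OD 490 nm, expressed as percent of untreated control. IC50 read graphically from the dose-response plot. Three independent experiments in octuplicate.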"}, "[3]": {"biological_target": "Sigma non-opioid intracellular receptor 1 (Cavia porcellus, UniProt Q60492)", "sequence (Q60492 whole entry)": "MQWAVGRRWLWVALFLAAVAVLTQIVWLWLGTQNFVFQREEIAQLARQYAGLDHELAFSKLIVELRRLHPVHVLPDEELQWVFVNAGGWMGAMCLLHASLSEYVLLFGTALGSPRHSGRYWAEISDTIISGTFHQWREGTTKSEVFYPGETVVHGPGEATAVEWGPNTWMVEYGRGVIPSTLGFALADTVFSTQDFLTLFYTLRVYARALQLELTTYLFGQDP", "test": "Displacement of [3H]-pentazocine from sigma 1 receptor in guinea pig brain cortical membrane after 120 mins by scintillation counting analysis", "format": "cell membranes", "how_it_was_run": "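Nonspecific binding defined with unlabeled (+)-pentazocine. Filtration, then scintillation counting. IC50 by nonlinear regression, converted to Ki by Cheng–Prusoff.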"}, "[4]": {"test": "Cytotoxicity against human LNCAP cells assessed as reduction in cell viability after 24 hrs in presence of 10% fetal calf serum by MTS assay", "format": "functional, cell-based", "how_it_was_run": "as §1"}, "[5]": {"test_system": "Paca3", "test": "Induction of apoptosis in human Paca3 cells assessed as cleaved form of caspase 3 at 10 uM after 24 hrs in absence of 10% fetal calf serum by Western blot analysis", "format": "functional, cell-based", "how_it_was_run": "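PaCa3 cells starved 24 h without FCS, then exposed to 10 μM. Cleaved caspase 3 detected by western blot. Membranes blocked with 5% milk in T-TBS, primary antibody overnight at 4 °C, then secondary antibody, chemiluminescent detection.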"}, "[6]": {"test": "Induction of apoptosis in human Paca3 cells assessed as early apoptotic cells in absence of 10% fetal calf serum at 10 uM after 24 hrs by annexin V-FITC/propidium iodide staining-based flow cytometry (reference value: 3.5 +/- 0.7%)", "format": "functional"}, "[7]": {"test": "Cytotoxicity against human Paca3 cells assessed as decrease in cell viability using complete medium after 24 hrs by MTS assay", "format": "functional, cell-based", "conditions": "Paca3, 24 h", "how_it_was_run": "as §1"}, "[8]": {"test": "Cytotoxicity against human U87 cells assessed as reduction in cell viability after 24 hrs in presence of 10% fetal calf serum by MTS assay", "format": "functional, cell-based, U-87MG ATCC", "conditions": "U-87 MG", "how_it_was_run": "as §1"}, "[9]": {"test": "Induction of apoptosis in human Paca3 cells assessed as late apoptotic cells in presence of 10% fetal calf serum at 25 uM after 24 hrs by annexin V-FITC/propidium iodide staining-based flow cytometry (reference value: 4 +/- 0.8%)", "format": "functional"}, "[10]": {"test_system": "PC-3", "test": "Cytotoxicity against human PC3 cells assessed as reduction in cell viability after 48 hrs in presence of 10% fetal calf serum by MTS assay", "format": "functional, cell-based", "how_it_was_run": "as §1"}, "[11]": {"test": "Cytotoxicity against human Capan2 cells assessed as reduction in cell viability after 24 hrs in presence of 10% fetal calf serum by MTS assay", "format": "functional, cell-based", "conditions": "Capan-2, 24 h", "how_it_was_run": "as §1"}, "[12]": {"test": "Cytotoxicity against human U87 cells assessed as reduction in cell viability after 24 hrs in absence of 10% fetal calf serum by MTS assay", "format": "functional, cell-based, U-87MG ATCC", "conditions": "U-87 MG", "how_it_was_run": "as §2"}, "[13]": {"test": "Induction of apoptosis in human Paca3 cells assessed as viable cells in absence of 10% fetal calf serum at 10 uM after 24 hrs by annexin V-FITC/propidium iodide staining-based flow cytometry (reference value: 91.1 +/- 0.7%)", "format": "functional"}, "[14]": {"test_system": "Paca3", "test": "Induction of apoptosis in human Paca3 cells assessed as cleaved form of caspase 3 at 25 uM after 24 hrs in presence of 10% fetal calf serum by Western blot analysis", "format": "functional, cell-based", "how_it_was_run": "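PaCa3 cells in 10% serum medium, exposed 24 h to 25 μM. Cleaved caspase 3 detected by western blot. Membranes blocked with T-TBS (0.1% Tween) and 5% non-fat milk, primary antibody overnight at 4 °C, then secondary antibody, chemiluminescent detection. Two independent experiments.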"}, "[15]": {"test": "Induction of apoptosis in human Paca3 cells assessed as early apoptotic cells in presence of 10% fetal calf serum at 25 uM after 24 hrs by annexin V-FITC/propidium iodide staining-based flow cytometry (reference value: 5.6 +/- 0.3%)", "format": "functional"}, "[16]": {"biological_target": "Sigma non-opioid intracellular receptor 1 (Rattus norvegicus) (UniProt Q9R0C9)", "sequence (Q9R0C9 whole entry)": "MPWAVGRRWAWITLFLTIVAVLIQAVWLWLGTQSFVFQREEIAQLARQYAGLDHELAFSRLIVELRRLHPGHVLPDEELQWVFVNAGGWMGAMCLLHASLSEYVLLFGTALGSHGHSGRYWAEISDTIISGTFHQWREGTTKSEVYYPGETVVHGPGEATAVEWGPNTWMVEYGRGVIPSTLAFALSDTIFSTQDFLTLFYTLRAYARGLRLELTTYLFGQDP", "test": "Antagonist activity at sigma 1 receptor in rat PC12 cells assessed as inhibition of NGF-induced neurite outgrowth at 2.5 to 10 uM after 96 hrs", "format": "cell-based", "conditions": "PC-12", "how_it_was_run": "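PC12 cells grown in RPMI 1640 with 10% heat-inactivated horse serum and 5% FBS. Differentiation ran in medium with 0.5% serum plus NGF 2.5 ng/ml, with compound at 0–10 μM for 96 h. Neurite outgrowth was scored. Data are mean±sem of at least 5 experiments, each in triplicate.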"}, "[17]": {"test": "Cytotoxicity against human LNCAP cells assessed as reduction in cell viability after 24 hrs in absence of 10% fetal calf serum by MTS assay", "format": "functional, cell-based", "how_it_was_run": "as §2"}, "[18]": {"test": "Induction of apoptosis in human Paca3 cells assessed as late apoptotic cells in absence of 10% fetal calf serum at 10 uM after 24 hrs by annexin V-FITC/propidium iodide staining-based flow cytometry (reference value: 4.6 +/- 0.5%)", "format": "functional"}, "[19]": {"test": "Induction of apoptosis in human Paca3 cells assessed as necrotic cells in presence of 10% fetal calf serum at 25 uM after 24 hrs by annexin V-FITC/propidium iodide staining-based flow cytometry (reference value: 0.6 +/- 0.4%)", "format": "functional"}, "[20]": {"test": "Displacement of [3H]-DTG from sigma 2 receptor in rat liver after 120 mins by scintillation counting analysis", "how_it_was_run": "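Rat liver homogenate (150 µg) incubated 120 min at room temperature with 3 nM [³H]-DTG in 50 mM Tris-HCl pH 8.0. (+)-Pentazocine 100 nM masked S1R; haloperidol 10 µM defined nonspecific binding. Ki by Cheng–Prusoff from IC50.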"}, "[21]": {"test_system": "MDA-MB-231", "test": "Cytotoxicity against human MDA-MB-231 cells assessed as reduction in cell viability after 48 hrs in presence of 10% fetal calf serum by MTS assay", "format": "functional, cell-based", "how_it_was_run": "as §1"}, "[22]": {"biological_target": "Sigma non-opioid intracellular receptor 1 (Rattus norvegicus) (UniProt Q9R0C9)", "test": "Antagonist activity at sigma 1 receptor in rat PC12 cells assessed as inhibition of PRE-084-mediated NGF-induced neurite outgrowth at 0.25 to 2.5 uM after 96 hrs", "format": "cell-based", "conditions": "PC-12", "how_it_was_run": "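PC12 cells in differentiation medium with NGF 2.5 ng/ml. The S1R agonist PRE-084 (5, 10, 25 μM; 10 mM stock in apyrogenic water) was given alone or with compound at 0.25 or 2.5 μM. NGF-induced neurite outgrowth was scored. Data are mean±sem of at least 5 experiments, each in triplicate.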"}, "[23]": {"test": "Cytotoxicity against human MDA-MB-231 cells assessed as reduction in cell viability after 24 hrs in presence of 10% fetal calf serum by MTS assay", "format": "functional, cell-based", "conditions": "MDA-MB-231, 24 h", "how_it_was_run": "as §1"}, "[24]": {"test": "Cytotoxicity against human Paca3 cells assessed as reduction in cell viability after 48 hrs in presence of 10% fetal calf serum by MTS assay", "format": "functional, cell-based", "conditions": "Paca3, 48 h", "how_it_was_run": "as §1"}, "[25]": {"test_system": "Capan-2", "test": "Cytotoxicity against human Capan2 cells assessed as reduction in cell viability after 48 hrs in presence of 10% fetal calf serum by MTS assay", "format": "functional, cell-based", "how_it_was_run": "as §1"}},
  "note": "Activity calls are given as the source filed them. The calls are words filed in the database; no cut-off is given here.",
  "data": [
    {"smiles": "C/C(=C\\CN1CCC(Cc2ccccc2)CC1)c1ccc2ccccc2c1", "values": [
      {"measurement": "Activity", "setting": "[1]", "result": "Active"},
      {"measurement": "IC50", "setting": "[2]", "result": 7, "unit": "µM"},
      {"measurement": "Ki", "setting": "[3]", "result": 0.012, "unit": "µM"},
      {"measurement": "IC50", "setting": "[4]", "result": 61.1, "unit": "µM"},
      {"measurement": "Activity", "setting": "[5]", "result": "Active"},
      {"measurement": "Activity", "setting": "[6]", "result": 10.9, "unit": "%"},
      {"measurement": "IC50", "setting": "[7]", "result": 49.8, "unit": "µM"},
      {"measurement": "IC50", "setting": "[8]", "result": 60.6, "unit": "µM"},
      {"measurement": "Activity", "setting": "[9]", "result": 34.1, "unit": "%"},
      {"measurement": "Activity", "setting": "[10]", "result": "Active"},
      {"measurement": "IC50", "setting": "[11]", "result": 52.6, "unit": "µM"},
      {"measurement": "IC50", "setting": "[12]", "result": 10.5, "unit": "µM"},
      {"measurement": "Activity", "setting": "[13]", "result": 71.6, "unit": "%"},
      {"measurement": "Activity", "setting": "[14]", "result": "Active"},
      {"measurement": "Activity", "setting": "[15]", "result": 43.1, "unit": "%"},
      {"measurement": "inhibition", "setting": "[16]", "result": "Active"},
      {"measurement": "IC50", "setting": "[17]", "result": 9.58, "unit": "µM"},
      {"measurement": "Activity", "setting": "[18]", "result": 17.2, "unit": "%"},
      {"measurement": "Activity", "setting": "[19]", "result": 0.4, "unit": "%"},
      {"measurement": "Ki", "setting": "[20]", "result": 0.022, "unit": "µM"},
      {"measurement": "Activity", "setting": "[21]", "result": "Active"},
      {"measurement": "inhibition", "setting": "[22]", "result": "Active"},
      {"measurement": "IC50", "setting": "[23]", "result": 64.9, "unit": "µM"},
      {"measurement": "IC50", "setting": "[24]", "result": 28.7, "unit": "µM"},
      {"measurement": "Activity", "setting": "[25]", "result": "Active"}
    ]}
  ]
}
